Calls of active or inactive are those of the source. The rule behind the calls is not given here. Positions of bridges follow the written chain, without caps; N, C: chain ends. Residues, ends and D or L forms follow the SMILES beside them.
Tests used:
[1] = target: T1, Lethal factor (Bacillus anthracis) (UniProt P15917); assay: (§1) Inhibition of Bacillus anthracis lethal factor protease preincubated for 30 mins prior to addition of substrate containing fluorescent proteins CyPet and YPet measured every 2 mins for 3 hrs by FRET assay
T1 sequence (whole entry): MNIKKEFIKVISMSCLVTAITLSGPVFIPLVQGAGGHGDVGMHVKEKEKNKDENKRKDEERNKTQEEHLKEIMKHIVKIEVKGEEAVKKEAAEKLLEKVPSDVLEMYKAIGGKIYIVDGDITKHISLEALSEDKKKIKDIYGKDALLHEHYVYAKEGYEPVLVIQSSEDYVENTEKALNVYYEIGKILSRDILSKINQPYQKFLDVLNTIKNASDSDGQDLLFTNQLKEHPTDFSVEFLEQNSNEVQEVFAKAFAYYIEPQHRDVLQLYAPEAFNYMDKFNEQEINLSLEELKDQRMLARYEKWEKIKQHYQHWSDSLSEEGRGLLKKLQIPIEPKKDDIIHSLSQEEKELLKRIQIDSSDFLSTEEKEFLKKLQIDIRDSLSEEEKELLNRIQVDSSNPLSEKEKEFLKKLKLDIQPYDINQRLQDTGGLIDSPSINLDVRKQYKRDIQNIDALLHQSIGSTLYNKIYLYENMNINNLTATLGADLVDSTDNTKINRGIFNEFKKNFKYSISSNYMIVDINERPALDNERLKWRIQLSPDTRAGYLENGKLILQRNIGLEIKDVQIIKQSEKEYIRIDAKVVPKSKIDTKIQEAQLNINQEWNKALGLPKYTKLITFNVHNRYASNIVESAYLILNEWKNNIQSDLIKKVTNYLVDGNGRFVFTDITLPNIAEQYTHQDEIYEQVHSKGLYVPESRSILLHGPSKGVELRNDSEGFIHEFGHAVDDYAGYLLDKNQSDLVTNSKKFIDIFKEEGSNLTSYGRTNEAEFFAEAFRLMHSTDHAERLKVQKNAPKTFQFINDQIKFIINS
Summary of the method: (§2)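 Preincubated with peptide from 1 nM to 10 μM for 30 min at room temperature. CyPet–YPet substrate (LF consensus sequence with (GGS)6 linkers) then added to a final 10 nM. FRET read every 2 min for 3 h with excitation at 405 nm and emission ratio It/I0 at 535 nm. Initial velocities fitted to log(inhibitor)–response with variable Hill slope. Run in triplicate.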

Lethal factor [2] = target: T2, Lethal factor (Bacillus anthracis, UniProt P15917); assay: as §1; summary of the method: as §2
T2 sequence (P15917 whole entry): T1 sequence (whole entry)

[3] = target: T1, Lethal factor (Bacillus anthracis); assay: Inhibition of Bacillus anthracis lethal factor protease up to 10 uM preincubated for 30 mins prior to addition of substrate containing fluorescent proteins CyPet and YPet measured every 2 mins for 3 hrs by FRET assay; summary of the method: as §2
HeLa = assay: Cytotoxicity against human HeLa cells up to 100 uM after 48 hrs by MTT assay; type: cell-based
Summary of the method: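 HeLa cells grown in DMEM with 10% FBS, penicillin and streptomycin at 37° C, 5% CO2. About 3 × 10^3 cells per well were seeded for 24 h, washed with PBS, then exposed to peptides in DMEM/10% FBS for 48 h at 37° C. MTT was added for 2 h and formazan dissolved in DMSO. Absorbance read at 595 nm with 670 nm background subtracted.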

Lethal factor [4] = target: T2, Lethal factor

| SMILES | inhibition [1] | also measured |
| --- | --- | --- |
| C[C@@H](O)[C@@H]1NC(=O)[C@@H]2CSSC[C@H](NC(=O)[C@H](Cc3c[nH]c4ccccc34)NC(=O)[C@H](CCCNC(=N)N)NC(=O)[C@H](CCCNC(=N)N)NC1=O)C(=O)N[C@@H](CCCNC(=N)N)C(=O)N[C@H]1CSSC[C@H](NC(=O)[C@H](CCCNC(=N)N)NC(=O)[C@@H]3CSSC[C@H](NC(=O)[C@H](Cc4c[nH]c5ccccc45)NC1=O)C(=O)N[C@@H](CCCNC(=N)N)C(=O)N[C@@H](CCCNC(=N)N)C(=O)N[C@@H](CCCNC(=N)N)C(=O)N[C@@H](Cc1c[nH]c4ccccc14)C(=O)N3)C(=O)N[C@@H](Cc1c[nH]c3ccccc13)C(=O)N2 (cyclo(CRCWCRRRWCRCWCTRRW); disulfide 1-14, 3-12, 5-10) | Dose-dependent effect |  |
| CC[C@H](C)[C@@H]1NC(=O)[C@@H]2CSSC[C@H](NC(=O)[C@H](CCCNC(=N)N)NC(=O)[C@@H]3CSSC[C@H](NC1=O)C(=O)N[C@@H]([C@@H](C)O)C(=O)N[C@@H](CCCNC(=N)N)C(=O)NCC(=O)N[C@@H](Cc1ccccc1)C(=O)N3)C(=O)N[C@@H](CC(C)C)C(=O)N[C@H]1CSSC[C@H](NC(=O)[C@H](Cc3c[nH]c4ccccc34)NC(=O)CNC(=O)[C@H](CCCNC(=N)N)NC(=O)[C@H](CCCNC(=N)N)NC1=O)C(=O)N[C@@H](CCCNC(=N)N)C(=O)N2 (cyclo(CICTRGFCRCLCRRGWCR); disulfide 1-10, 3-8, 12-17) | Dose-dependent effect |  |
| C[C@@H](O)[C@@H]1NC(=O)[C@@H]2CSSC[C@H](NC(=O)[C@H](Cc3ccccc3)NC(=O)CNC(=O)[C@H](CCCNC(=N)N)NC1=O)C(=O)N[C@@H](CCCNC(=N)N)C(=O)N[C@H]1CSSC[C@H](NC(=O)[C@H](CCCNC(=N)N)NC(=O)[C@@H]3CSSC[C@H](NC(=O)[C@H](Cc4c[nH]c5ccccc45)NC1=O)C(=O)N[C@@H](CCCNC(=N)N)C(=O)N[C@@H](CCCNC(=N)N)C(=O)N[C@@H](CCCNC(=N)N)C(=O)N[C@@H](Cc1c[nH]c4ccccc14)C(=O)N3)C(=O)N[C@@H](Cc1c[nH]c3ccccc13)C(=O)N2 (cyclo(CRCWCRRRWCRCWCTRGF); disulfide 1-14, 3-12, 5-10) | Dose-dependent effect |  |
| CC(C)C[C@@H]1NC(=O)[C@@H]2CSSC[C@H](NC(=O)[C@H](CCCNC(=N)N)NC(=O)[C@@H]3CSSC[C@H](NC1=O)C(=O)N[C@@H](CCCNC(=N)N)C(=O)N[C@@H](CCCNC(=N)N)C(=O)NCC(=O)N[C@@H](C(C)C)C(=O)N3)C(=O)N[C@@H](Cc1c[nH]c3ccccc13)C(=O)N[C@H]1CSSC[C@H](NC(=O)[C@H](Cc3ccccc3)NC(=O)CNC(=O)[C@H](CCCNC(=N)N)NC(=O)[C@H]([C@@H](C)O)NC1=O)C(=O)N[C@@H](CCCNC(=N)N)C(=O)N2 (cyclo(CLCRRGVCRCWCTRGFCR); disulfide 1-10, 3-8, 12-17) | Dose-dependent effect | IC50 (Lethal factor [2]): 205 nM |
| CC[C@H](C)[C@@H]1NC(=O)[C@@H]2CSSC[C@H](NC(=O)[C@H](CCCNC(=N)N)NC(=O)[C@@H]3CSSC[C@H](NC1=O)C(=O)N[C@@H]([C@@H](C)O)C(=O)N[C@@H](CCC(=O)O)C(=O)NCC(=O)N[C@@H](Cc1ccccc1)C(=O)N3)C(=O)N[C@@H](CC(C)C)C(=O)N[C@H]1CSSC[C@H](NC(=O)[C@H](C(C)C)NC(=O)CNC(=O)[C@H](CCCNC(=N)N)NC(=O)[C@H](CCCNC(=N)N)NC1=O)C(=O)N[C@@H](CCCNC(=N)N)C(=O)N2 (cyclo(CICTEGFCRCLCRRGVCR); disulfide 1-10, 3-8, 12-17) | Dose-dependent effect | IC50 (Lethal factor [2]): 3500 nM |
| C[C@@H](O)[C@@H]1NC(=O)[C@@H]2CSSC[C@H](NC(=O)[C@H](Cc3c[nH]c4ccccc34)NC(=O)CNC(=O)[C@H](CCCNC(=N)N)NC1=O)C(=O)N[C@@H](CCCNC(=N)N)C(=O)N[C@H]1CSSC[C@H](NC(=O)[C@H](CCCNC(=N)N)NC(=O)[C@@H]3CSSC[C@H](NC(=O)[C@H](Cc4c[nH]c5ccccc45)NC1=O)C(=O)N[C@@H](CCCNC(=N)N)C(=O)N[C@@H](CCCNC(=N)N)C(=O)N[C@@H](CCCNC(=N)N)C(=O)N[C@@H](Cc1c[nH]c4ccccc14)C(=O)N3)C(=O)N[C@@H](Cc1c[nH]c3ccccc13)C(=O)N2 (cyclo(CRCWCRRRWCRCWCTRGW); disulfide 1-14, 3-12, 5-10) | Dose-dependent effect |  |
| CC[C@H](C)[C@@H]1NC(=O)[C@H](CS)NC(=O)[C@H](CCCNC(=N)N)NC(=O)[C@H](CS)NC(=O)[C@H](C(C)C)NC(=O)CNC(=O)[C@H](CCCNC(=N)N)NC(=O)[C@H](CCCNC(=N)N)NC(=O)[C@H](CS)NC(=O)[C@H](CC(C)C)NC(=O)[C@H](CS)NC(=O)[C@H](CCCNC(=N)N)NC(=O)[C@H](CS)NC(=O)[C@H](Cc2ccccc2)NC(=O)CNC(=O)[C@H](CCCNC(=N)N)NC(=O)[C@H]([C@@H](C)O)NC(=O)[C@H](CS)NC1=O (cyclo(CICTRGFCRCLCRRGVCR)) |  | inhibition [3]: inactive |
| CC[C@H](C)[C@@H]1NC(=O)[C@@H]2CSSC[C@H](NC(=O)[C@H](CCCNC(=N)N)NC(=O)[C@@H]3CSSC[C@H](NC1=O)C(=O)N[C@@H]([C@@H](C)O)C(=O)N[C@@H](CCCNC(=N)N)C(=O)NCC(=O)N[C@@H](Cc1ccccc1)C(=O)N3)C(=O)N[C@@H](CC(C)C)C(=O)N[C@H]1CSSC[C@H](NC(=O)[C@H](Cc3c[nH]c4ccccc34)NC(=O)[C@H](CCCNC(=N)N)NC(=O)[C@H](CCCNC(=N)N)NC(=O)[C@H](CCCNC(=N)N)NC1=O)C(=O)N[C@@H](CCCNC(=N)N)C(=O)N2 (cyclo(CICTRGFCRCLCRRRWCR); disulfide 1-10, 3-8, 12-17) | Dose-dependent effect |  |
| CC[C@H](C)[C@@H]1NC(=O)[C@@H]2CSSC[C@H](NC(=O)[C@H](CCCNC(=N)N)NC(=O)[C@@H]3CSSC[C@H](NC1=O)C(=O)N[C@@H]([C@@H](C)O)C(=O)N[C@@H](CCCNC(=N)N)C(=O)NCC(=O)N[C@@H](Cc1ccccc1)C(=O)N3)C(=O)N[C@@H](Cc1c[nH]c3ccccc13)C(=O)N[C@H]1CSSC[C@H](NC(=O)[C@H](Cc3c[nH]c4ccccc34)NC(=O)[C@H](CCCNC(=N)N)NC(=O)[C@H](CCCNC(=N)N)NC(=O)[C@H](CCCNC(=N)N)NC1=O)C(=O)N[C@@H](CCCNC(=N)N)C(=O)N2 (cyclo(CICTRGFCRCWCRRRWCR); disulfide 1-10, 3-8, 12-17) | Dose-dependent effect |  |
| N=C(N)NCCC[C@@H]1NC(=O)[C@H](CCCNC(=N)N)NC(=O)[C@@H]2CSSC[C@H](NC(=O)[C@H](Cc3c[nH]c4ccccc34)NC(=O)[C@H](CCCNC(=N)N)NC1=O)C(=O)N[C@@H](CCCNC(=N)N)C(=O)N[C@H]1CSSC[C@H](NC(=O)[C@H](CCCNC(=N)N)NC(=O)[C@@H]3CSSC[C@H](NC(=O)[C@H](Cc4c[nH]c5ccccc45)NC1=O)C(=O)N[C@@H](CCCNC(=N)N)C(=O)N[C@@H](CCCNC(=N)N)C(=O)N[C@@H](CCCNC(=N)N)C(=O)N[C@@H](Cc1c[nH]c4ccccc14)C(=O)N3)C(=O)N[C@@H](Cc1c[nH]c3ccccc13)C(=O)N2 (cyclo(CRCWCRRRWCRCWCRRRW); disulfide 1-14, 3-12, 5-10) | Dose-dependent effect | Activity (HeLa): Non-Toxic; IC50 (Lethal factor [4]): 250 nM |
| CC[C@H](C)[C@@H]1NC(=O)[C@@H]2CSSC[C@H](NC(=O)[C@H](CC(=O)O)NC(=O)[C@@H]3CSSC[C@H](NC1=O)C(=O)N[C@@H]([C@@H](C)O)C(=O)N[C@@H](CCCNC(=N)N)C(=O)NCC(=O)N[C@@H](Cc1ccccc1)C(=O)N3)C(=O)N[C@@H](CC(C)C)C(=O)N[C@H]1CSSC[C@H](NC(=O)[C@H](C(C)C)NC(=O)CNC(=O)[C@H](CCCNC(=N)N)NC(=O)[C@H](CCCNC(=N)N)NC1=O)C(=O)N[C@@H](CCCNC(=N)N)C(=O)N2 (cyclo(CDCLCRRGVCRCICTRGF); disulfide 1-14, 3-12, 5-10) | Dose-dependent effect |  |

Source: ChEMBL document CHEMBL4007405 (J Med Chem, 2017)
